Data published in ChEMBL document CHEMBL3632550, “Saponarin activates AMPK in a calcium-dependent manner and suppresses gluconeogenesis and increases glucose uptake via phosphorylation of CRTC2 and HDAC5” (Bioorg Med Chem Lett, 2015).
The source made the active and inactive calls. The rule behind the calls is not given here.

Target: AMP-activated protein kinase, AMPK (Homo sapiens) (UniProt P54646+O43741+P54619+Q9UGJ0+Q9Y478+Q13131+Q9UGI9)
Test: Activation of AMPK in human HepG2 cells assessed as reduction of gluconeogenesis at 1 mM after 24 hrs by enzymatic colorimetric assay
Assay type: cell-based
How it was run: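 HepG2 cells seeded in DMEM with 10% FBS, switched next day to FBS-free medium and treated 24 h. Medium then replaced by glucose-free, phenol red-free DMEM with 20 mM sodium lactate and 2 mM sodium pyruvate. After 6 h, glucose released into the medium was measured by enzymatic colorimetric assay and normalized to total cell protein. Mean ± SEM; one-way ANOVA with Tukey test.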

- Activity: Active
Compound: CN(C)C(=N)NC(=N)N
